According to PMC10330775 (Experimental cell research, 2023):

Biological target: T1, RsTSPO WT (Cereibacter sphaeroides, UniProt Q9RFC8)
T1 sequence (Q9RFC8 1-158): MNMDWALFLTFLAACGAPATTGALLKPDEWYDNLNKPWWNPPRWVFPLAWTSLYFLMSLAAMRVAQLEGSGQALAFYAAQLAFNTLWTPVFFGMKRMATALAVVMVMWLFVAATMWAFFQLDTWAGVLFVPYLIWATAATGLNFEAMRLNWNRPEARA
Assay: tryptophan fluorescence quenching titration, Hill fit
Format: binding
Procedure, shortened: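 Purified wild-type Rhodobacter sphaeroides TSPO, 2.5 uM in 20mM Tris pH 8.0, 150mM NaCl, 0.20% DM, 2mM TCEP, titrated at room temperature with increasing amounts of test compound in DMSO. Emission scanned 290–400 nm, excitation 285 nm. Ligand, buffer and solvent absorption/emission controls run. Kd from Hill-equation fit of the quenching curve.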

Nc1ccccc1C(=O)C[C@H](N)C(=O)O [Kynurenine]
Kd: 172 ± 11 µM
